Reference: paper PMC4351917 (Journal of medicinal chemistry, 2014)
Marks after values point to notes of the source that are not given here.

Columns and labels:
[1] = Lipophilicity by RP-HPLC retention factors; type: physicochemical; details: for log kw: 0.1% TFA water/MeOH, values extrapolated to 0% MeOH; for log k30: mobile phase containing 30% MeOH
[2] = Stability in aqueous media under physiologically relevant conditions; type: physicochemical; details: PBS (pH 7.4 and 6.0), 37 °C, 0.5 mM
How it was run: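 Each complex (0.5 mM) was incubated at 37 °C for 24 h in water, PBS pH 7.4, PBS pH 6.0 and 0.05 M HCl (pH 1.5). Samples taken at 1 and 24 h were analysed by isocratic RP-HPLC on a C18 column at 25 °C, with 0.1% TFA water/MeOH adjusted for elution within 15 min and UV detection at 210 nm.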

[3] = test system: A549 (nonsmall cell lung cancer); details: read-out: IC50, 96 h A549; MTT assay, exposure 96 h; cited from earlier work
[4] = Platinum concentration in mouse tissues and serum by ICP-MS; type: in vivo, Balb/c mice; details: for serum platinum level: CT-26 mice
CH1 (ovarian carcinoma) [5] = details: read-out: IC50, 96 h CH1; MTT assay, exposure 96 h; cited from earlier work
SW480 (colon carcinoma) [6] = details: read-out: IC50, 96 h SW480; MTT assay, exposure 96 h; cited from earlier work
CH1 (ovarian carcinoma) [7] = assay: MTT cytotoxicity assay, CH1; type: cell-based, human; details: CH1 cells
How it was run: (§1)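 Adherent cells grown in MEM with 10% FBS, pyruvate, NEAA and glutamine, without antibiotics. Seeded per well at 1.0 × 10³ for CH1 and 2.0 × 10³ for SW480, then settled for 24 h. Serial dilutions of test compound in medium were applied for 96 h continuous exposure at 37 °C. MTT was added for 4 h, formazan dissolved in DMSO, and read at 550 nm (ref 690 nm). IC₅₀ was interpolated from concentration–effect curves, ≥3 independent experiments in triplicate.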

SW480 (colon carcinoma) [8] = assay: MTT cytotoxicity assay, SW480; type: cell-based, human; details: SW480 cells
How it was run: as §1

Aqueous solubility = type: physicochemical; details: water
[9] = Reduction by sodium ascorbate, RP-HPLC; type: physicochemical; details: 15-fold excess sodium ascorbate
[10] = test system: L1210 murine leukemia cells; assay: Antileukemic activity in vivo; design: species or system female DBA/2J × Balb/c SCID F1 mice; details: L1210 leukemia-bearing mice
[11] = General toxicity in the animal experiments; details: all in vivo experiments, 10-30 mg/kg i.p., mice
How it was run: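 Test compound in water, given i.p. L1210 model: female DBA/2J × Balb/c SCID F1 mice, 1 × 10⁵ cells i.p. on day 0, dosed 10, 20, 30 mg/kg on days 1, 5, 9, with daily observation and body weight. CT-26 model: female Balb/c mice aged 6–8 weeks, 5 × 10⁵ cells s.c. into the flank, 30 mg/kg on days 4, 7, 11, 14, with daily distress checks.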

[12] = 9 mg/kg i.v. days 4, 7, 11, 14, day 15
[13] = 30 mg/kg i.p. days 4, 7, 11, 14, day 15

In the case of `NCCN.O=C1[O][Pt]2([O]C(=O)C13CCC3)[O]C(=O)C1(CCC1)C(=O)[O]2` [1d, (OC-6-22)-Bis(1,1-cyclobutanedicarboxylato)ethane-1,2-diamineplatinum(IV)], the log kw [1] is reported as 1.28 ± 0.01 and the “log k30” value [1] is reported as 0.28 ± 0.01.
With `CCN.CCN.O=C([O-])CC(=O)[O-].O=C([O-])CC(=O)[O-].[Pt+4]` [2b, (OC-6-22)-Bis(ethylamine)bis(malonato)platinum(IV)] the “decomposition after 24 h of incubation in PBS solution” value [2] was < 10%.
In the case of `N.N.O=C([O-])C1(C(=O)[O-])CCC1.[Pt+2]` [carboplatin, reference compound], the log kw [1] is given as −0.36 ± 0.04^c, the “log k30” value [1] is given as −0.80 ± 0.01 and the IC50 [3] is given as 91000 ± 10000 nM.
For `O=C1[O][Pt]2([NH][C@@H]3CCCC[C@H]3[NH]2)[O]C1=O` [oxaliplatin, reference compound], the serum platinum level ([4]; 9 mg/kg i.v. days 4, 7, 11, 14, 24 h after last application) was ~ 0.3 μg/mL, the platinum in kidney [4, 12] was ~ 4.5 μg/g and the platinum in liver [4, 12] was ~ 2 μg/g. The IC50 [3] was 980 ± 210 nM, the IC50 (CH1 (ovarian carcinoma) [5]) was 180 ± 10 nM and the IC50 (SW480 (colon carcinoma) [6]) was 290 ± 50 nM.
In the case of `CC(=O)[O][Pt]([NH2])([Cl])([Cl])([NH]C1CCCCC1)[O]C(C)=O` [satraplatin, reference compound], the log kw [1] is reported as 1.63 ± 0.04 and the “log k30” value [1] is reported as 0.68 ± 0.01.
With “(OC-6-22)-((1R,2R)-Diaminocyclohexane)bis(malonato)-platinum(IV) [4b]” the log kw [1] was −0.11 ± 0.01, the “log k30” value [1] was −0.65 ± 0.02 and the “times more potent than 1b” value (CH1 (ovarian carcinoma) [7]; versus 1b) was 4 times. The “times more potent than 2b” value (CH1 (ovarian carcinoma) [7]; versus 2b) was 12 times, the “potency relative to 3b” value (CH1 (ovarian carcinoma) [7]; versus 3b) was “twice as potent” and the “activity relative to 5b” value (CH1 (ovarian carcinoma) [7]; versus 5b) was “same activity”. The “times more active than 1b, 2b, and 3b” value (SW480 (colon carcinoma) [8]; versus 1b, 2b and 3b) was “at least 8 times”, the “times more active than 5b” value (SW480 (colon carcinoma) [8]; versus 5b) was 6 times and the “decomposition after 24 h of incubation in PBS solution” value [2] was “no decomposition products were observed”. For the same molecule, the aqueous solubility (Aqueous solubility) was > 15 mM, the “complex still in its native form” value ([9]; PBS pH 7.4, 37 °C, after 20 h) was “more than 90%” and the complex intact ([9]; unbuffered water, 37 °C, after 24 h) was ~ 95%. The effect on survival ([10]; 10 mg/kg i.p. on days 1, 5, 9) was “no effect on the survival”, the mice being cured ([10]; 30 mg/kg i.p. on days 1, 5, 9, n = 4) was 3/4 and the serum platinum level ([4]; 30 mg/kg i.p. days 4, 7, 11, 14, 24 h after last application) was ~ 3 μg/mL. For the same molecule, the platinum in kidney [4, 13] was ~ 10.5 μg/g, the platinum in liver [4, 13] was ~ 15 μg/g and the platinum in lung [4, 13] was ~ 5 μg/g. For the same molecule, the “platinum in sciatic nerve” value [4, 13] was ~ 1.8 μg/g, the “platinum in tumor tissue” value [4, 13] was ~ 5 μg/g and the “serum platinum circulation compared to oxaliplatin-treated mice” value ([4]; 4b 30 mg/kg i.p. versus oxaliplatin 9 mg/kg i.v., 24 h after last application) was 10 times. The “tolerability / signs of toxicity (fatigue, weight loss)” value [11] was “well-tolerated with no signs of toxicity”.
